{"source": "PubChem BioAssay AID573", "about": "(SRMLSC, 2007)", "note": "Among all 65,000 compounds or so, about 1,400 (2.2%) were called active. For the sample, actives were picked, then their nearest neighbours and some compounds at random. Unmarked numbers belong to inactive results.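 The calls were made as follows: active = growth inhibition at or above a cutoff equal to the mean over every tested compound plus 3 SD (cut at about 60% in these data); inactive = the rest.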", "data": [{"experiment": "E. coli ΔtolC antibacterial growth inhibition – strain BW25113 ΔtolC::kan, 384-well, primary screen (AID 573)", "settings": "E. coli BW25113 tolC mutant growth, OD615; hits give high values; screened at 10 µM (by protocol)", "method_in_brief": "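Doses: one dose of 10 µM final / Material: E. coli BW25113 ΔtolC::kan, tolC deletion mutant strain / Buffer or medium: LB with kanamycin 50 µg/mL / Evaluation: percent growth inhibition / Detection: optical density read at 615 nm / Incubation: 37 °C, 20 h exposure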", "values": [{"smiles": "CCCCCn1c(SCCC(C)C)nc2c1c(=O)[nH]c(=O)n2C", "growth inhibition": "64.3% (active)"}, {"smiles": "COc1ccccc1-c1c(C)nn2c(C)c(C(C)=O)cnc12", "growth inhibition": "15.8%"}, {"smiles": "Cc1ccc2c(c1)c1ncnc(N3CCc4ccccc4C3)c1n2C", "growth inhibition": "21.5%"}, {"smiles": "COc1ccccc1N1CCN(C(=O)CN(Cc2ccc(Cl)cc2)S(C)(=O)=O)CC1", "growth inhibition": "25.9%"}, {"smiles": "FC(F)(F)COc1nc(N2CCCCC2)nc(N2CCNCC2)n1", "growth inhibition": "10.5%"}, {"smiles": "CCOC(=O)c1nnn(-c2nonc2OC)c1-c1ccccc1", "growth inhibition": "8.09%"}, {"smiles": "CC(=O)c1c(C)n([O-])c2ccccc2[n+]1=O", "growth inhibition": "97.5% (active)"}, {"smiles": "CCOc1ccccc1-n1c(SCC(=O)NCc2ccco2)nnc1-c1ccncc1", "growth inhibition": "-11.1%"}, {"smiles": "CCN(CC)C(=O)CSc1nnc(-c2cccc(OC)c2)o1", "growth inhibition": "-2.54%"}, {"smiles": "CCCN(CCC)C(=O)C1c2ccccc2Oc2ccccc21", "growth inhibition": "17.6%"}, {"smiles": "Cc1ccc(OCc2nc(C#N)c(N3CCCC3)o2)cc1", "growth inhibition": "5.67%"}, {"smiles": "Cc1ccc(F)cc1NC(=O)c1cccc(N(C)C)c1", "growth inhibition": "-26.6%"}, {"smiles": "CC(C)c1nc(N2CCOCC2)c(C#N)c2c1COC(C)(C)C2", "growth inhibition": "8.03%"}, {"smiles": "CCCOc1ccc2c3c(c(=O)oc2c1OCCC)CCC3", "growth inhibition": "73% (active)"}, {"smiles": "O=C(c1ccco1)N1CCN(C(=O)c2ccc(COc3ccc(F)cc3)o2)CC1", "growth inhibition": "1.7%"}, {"smiles": "c1ccc(CSc2nnc(-c3ccco3)c(-c3ccco3)n2)cc1", "growth inhibition": "72.5% (active)"}, {"smiles": "COc1ccc(OC)c2sc(NC(=O)C3COc4ccccc4O3)nc12", "note": "(configuration not stated)", "growth inhibition": "70.5% (active)"}, {"smiles": "O=C(CCCCn1c(=O)[nH]c2ccccc2c1=O)NCc1ccc2c(c1)OCO2", "growth inhibition": "1.02%"}, {"smiles": "C=C(C)COc1ccc(-c2n[nH]c(C)c2-c2ccccc2OC)c(O)c1", "growth inhibition": "88.4% (active)"}, {"smiles": "CCOc1ccccc1Oc1cn[nH]c1-c1ccc(OC)cc1O", "growth inhibition": "98.2% (active)"}, {"smiles": "Cc1cc(C)c(C#N)c(SCc2[nH]nc3c2C(c2ccccc2)C(C#N)=C(N)O3)n1", "note": "(configuration not stated)", "growth inhibition": "18.3%"}, {"smiles": "CCOC(=O)c1sc(NC(=S)n2cc(C)cn2)c(C(=O)OCC)c1C", "growth inhibition": "23.8%"}, {"smiles": "CCOC(=O)N1CCN(C(=O)c2cn(C)c3ccc(S(=O)(=O)N4CCCC4)cc3c2=O)CC1", "growth inhibition": "-22.7%"}, {"smiles": "CC1(C)Cc2ccccc2-c2nc(CN3CCOCC3)[nH]c(=O)c21", "growth inhibition": "5.57%"}, {"smiles": "COc1ccccc1N1CCN(C(=O)c2c(-c3c(Cl)cccc3Cl)noc2C)CC1", "growth inhibition": "23.5%"}, {"smiles": "C[C@H](NC(=O)OC(C)(C)C)c1nnc(SCC(=O)Nc2ccc(Br)cc2)o1", "growth inhibition": "15.3%"}, {"smiles": "CCCc1nnc(NC(=O)CN2C(=O)c3ccccc3S2(=O)=O)s1", "growth inhibition": "-16.8%"}, {"smiles": "Cc1cccc(NC(=O)COc2ccc(Br)cc2C)n1", "growth inhibition": "8.04%"}, {"smiles": "CCCC(=O)Nc1c(O)c2ccccc2[nH]c1=O", "growth inhibition": "-32.1%"}, {"smiles": "CC(C)(CSc1nncn1/N=C/c1ccco1)NS(=O)(=O)c1ccc(Cl)cc1", "growth inhibition": "15.6%"}, {"smiles": "CCSC1=C(C#N)C(=O)n2c1cc1c2CCCC1", "growth inhibition": "11.6%"}, {"smiles": "COc1ccc(OC)c2c(N)c(C#N)c(C(F)(F)C(F)(F)F)nc12", "growth inhibition": "2.98%"}, {"smiles": "CCCCCCn1c(CN2CCCC(C)C2)nc2c1c(=O)n(C)c(=O)n2C", "note": "(configuration not stated)", "growth inhibition": "60.7% (active)"}, {"smiles": "CC1(c2ccccc2Cl)NC(=O)N(CC(=O)NC(=O)NCc2ccco2)C1=O", "note": "(configuration not stated)", "growth inhibition": "-3.76%"}, {"smiles": "N#Cc1nc(-c2ccc(OCc3ccccc3)cc2)oc1NCCCN1CCOCC1", "growth inhibition": "96.3% (active)"}, {"smiles": "Cc1oc(C)c(C(=O)NCCCC(=O)O)c1C(=O)NCCCC(=O)O", "growth inhibition": "-20.2%"}, {"smiles": "COC(=O)c1cccc(NC(=O)CSc2nc(C)cc(=O)[nH]2)c1", "growth inhibition": "10.2%"}, {"smiles": "COc1ccccc1N1CCN(C(=O)c2cc(-c3ccc(Br)cc3)on2)CC1", "growth inhibition": "63.8% (active)"}, {"smiles": "N#CCCN(CCC#N)c1nnc(-c2ccccc2)s1", "growth inhibition": "16.1%"}, {"smiles": "Cc1cc2nc(-c3ccc(NC(=O)c4cccnc4)cc3)oc2cc1C", "growth inhibition": "10.2%"}, {"smiles": "CCOC(=O)c1[nH]c2ccc(OC)cc2c1NC(=O)N1CCOCC1", "growth inhibition": "-1.42%"}, {"smiles": "CS(=O)(=O)NCc1ccc(C(=O)NCc2ccccc2)cc1", "growth inhibition": "-9.06%"}, {"smiles": "CCOCCc1c(O)nc(SCC(=O)NCc2ccco2)[nH]c1=O", "growth inhibition": "-0.82%"}, {"smiles": "Cn1c(=O)[nH]c(=O)c2c1nc(NCCCn1ccnc1)n2Cc1cccc(Br)c1", "growth inhibition": "-18.6%"}, {"smiles": "COc1ccccc1N1CCN(C(=O)c2cc3c(-c4ccc(Cl)cc4)nn(C)c3s2)CC1", "growth inhibition": "14.7%"}, {"smiles": "CCOC(=O)c1cc(-c2ccc(Cl)s2)nc2c1c(C)nn2C", "growth inhibition": "8.55%"}, {"smiles": "COc1ccc(CCN2C(=O)c3[nH]nc(-c4ccccc4O)c3C2c2ccc(C)cc2)cc1OC", "note": "(configuration not stated)", "growth inhibition": "64.4% (active)"}, {"smiles": "C=CCOc1nc2c(c(=O)n(C)c(=O)n2C)n1Cc1ccc(Cl)cc1Cl", "growth inhibition": "12.2%"}, {"smiles": "O=c1c(-c2ccc3c(c2)OCCO3)c(C(F)(F)F)oc2cc(O)cc(O)c12", "growth inhibition": "11.4%"}, {"smiles": "CN(C)[C@@H]1C(=O)C(C(N)=O)=C(O)[C@@]2(O)C(=O)C3=C(O)c4c(O)ccc(Cl)c4[C@@H](O)[C@H]3C[C@@H]12", "growth inhibition": "100% (active)"}, {"smiles": "O=C(Nc1ccc(Cl)cn1)c1cnn2cccnc12", "growth inhibition": "-3.45%"}, {"smiles": "O=C(CSc1nnc(-c2ccco2)n1CC1CCCO1)c1ccccc1", "note": "(configuration not stated)", "growth inhibition": "-11.9%"}, {"smiles": "O=C1CCCC2=C1C(c1cccs1)n1nc(SCc3ccccc3)nc1N2", "note": "(configuration not stated)", "growth inhibition": "87.2% (active)"}, {"smiles": "CCCC(=O)N1c2ccccc2NC2=C(C(=O)CCC2)C1c1ccc(F)cc1", "note": "(configuration not stated)", "growth inhibition": "55.5%"}, {"smiles": "CC(=O)c1cnc(Nc2nc(C)c3cc(C)ccc3n2)nc1C", "growth inhibition": "-6.16%"}, {"smiles": "C=CCn1c(CSc2nc3ccccc3s2)nnc1SCC(=O)NCc1ccco1", "growth inhibition": "29.4%"}, {"smiles": "COc1ccc(-c2nnc(SC(=O)N3c4ccccc4Sc4ccccc43)o2)cc1", "growth inhibition": "0.32%"}, {"smiles": "COc1ccc(C2=NOC(C(=O)NCc3ccco3)C2)cc1OC", "note": "(configuration not stated)", "growth inhibition": "-12.4%"}, {"smiles": "CCCn1c(=NC(C)=O)c(C(=O)OCC)cc2c(=O)n3ccccc3nc21", "growth inhibition": "-3.58%"}, {"smiles": "COc1cccc(NC(=O)CN(C)S(=O)(=O)c2ccc(C)cc2)c1", "growth inhibition": "13.3%"}, {"smiles": "O=C(Nc1ccc(-c2nnc(-c3ccccc3)o2)cc1)c1ccc(Br)o1", "growth inhibition": "-0.33%"}, {"smiles": "CCC(Oc1ccccc1)C(=O)NCc1cccnc1", "note": "(configuration not stated)", "growth inhibition": "-6.02%"}, {"smiles": "O=C(Nc1cccc(F)c1)c1ccc(S(=O)(=O)N2CCCC2)cc1", "growth inhibition": "8.01%"}, {"smiles": "O=C(Nc1nnc(-c2ccc(Cl)cc2)o1)c1ccccc1Br", "growth inhibition": "100% (active)"}, {"smiles": "Cc1nc2c(C(=O)NCc3ccc4c(c3)OCO4)c[nH]n2c(=O)c1Cc1ccccc1F", "growth inhibition": "100% (active)"}, {"smiles": "Cc1ccc(C)c(S(=O)(=O)n2cnc3ccccc32)c1", "growth inhibition": "7.6%"}, {"smiles": "CCOC(=O)C1CCN(c2ncnc3c2oc2ccc(Br)cc23)CC1", "growth inhibition": "100% (active)"}, {"smiles": "c1ccc2[nH]c(NCCN3CCOCC3)nc2c1", "growth inhibition": "-17.2%"}, {"smiles": "CCOC(=O)Cn1c(CN(Cc2ccccc2)Cc2ccccc2)nc2c1c(=O)[nH]c(=O)n2C", "growth inhibition": "13%"}, {"smiles": "O=C1CSC(c2cccc(F)c2)N1c1ccccc1F", "note": "(configuration not stated)", "growth inhibition": "9.21%"}, {"smiles": "CCc1nnc(NC(=O)c2ccc(S(=O)(=O)NC3CCCCC3)cc2)s1", "growth inhibition": "18.5%"}, {"smiles": "Clc1ccc(Cn2ncc3c(NCc4cccnc4)ncnc32)cc1", "growth inhibition": "18.6%"}, {"smiles": "COc1ccccc1-c1cc(C(=O)N2CCCCC2)no1", "growth inhibition": "7.63%"}, {"smiles": "CC(C)Cc1cc(C(=O)Nc2cc(Br)ccc2O)no1", "growth inhibition": "80.4% (active)"}, {"smiles": "O=S(=O)(c1ccc(F)cc1)N1CCN(Cc2ccccc2C(F)(F)F)CC1", "growth inhibition": "38.3%"}, {"smiles": "CCOc1ccccc1NC(=O)Nc1cc(OC)ccc1OC", "growth inhibition": "-9.62%"}, {"smiles": "COc1ccc(Nc2oc(-c3ccccc3Cl)nc2C#N)cc1", "growth inhibition": "9.32%"}, {"smiles": "Clc1ccc(Nc2nc(-c3cccs3)cs2)nc1", "growth inhibition": "81.1% (active)"}, {"smiles": "CC(C)COC(=O)C1C2C=CC3(CN(C(C)c4ccc(Br)cc4)C(=O)C13)O2", "note": "(configuration not stated)", "growth inhibition": "-3.74%"}, {"smiles": "CC(C)Cn1c(N)c(C(=O)NCc2cccs2)c2nc3ccccc3nc21", "growth inhibition": "79.5% (active)"}, {"smiles": "Cc1ccc(S(=O)(=O)N2CCC(C(=O)N[C@@H](C)C(=O)NCCc3ccccc3)CC2)cc1", "growth inhibition": "-5.94%"}, {"smiles": "COc1cc2ccccc2cc1C(=O)Nc1ccc(S(=O)(=O)Nc2cc(C)on2)cc1", "growth inhibition": "78.6% (active)"}, {"smiles": "O=C1CCCN1CCCNc1ncnc2c1[nH]c1ccccc12", "growth inhibition": "-26.6%"}, {"smiles": "COC(=O)c1ccc(/C=N\\n2c(C)nnc2C)cc1", "growth inhibition": "-9.6%"}, {"smiles": "O=C(Nc1ccc2c(c1)OCO2)C1CC(c2c(F)cccc2Cl)=NO1", "note": "(configuration not stated)", "growth inhibition": "18%"}, {"smiles": "O=C(CSc1nnc(-c2ccccc2)o1)N1CCOCC1", "growth inhibition": "-8.06%"}, {"smiles": "O=C(COC(=O)c1ccc(Oc2ccccc2)cc1)Nc1nnc(-c2ccccc2)o1", "growth inhibition": "100% (active)"}, {"smiles": "COc1ccc(N2CC(C)Cn3c2nc2c3c(=O)n(Cc3ccccc3F)c(=O)n2C)c(OC)c1", "note": "(configuration not stated)", "growth inhibition": "13.4%"}, {"smiles": "CCOc1ccc(C(C)C)cc1S(=O)(=O)n1nc(C)cc1C", "growth inhibition": "24.3%"}, {"smiles": "O=C(CCCN1C(=O)CSc2ncccc21)N1CCN(c2cccc(C(F)(F)F)c2)CC1", "growth inhibition": "17.9%"}, {"smiles": "O=C1NC(Nc2nc3ccccc3s2)(C(F)(F)F)C(=O)N1C1CCCCC1", "note": "(configuration not stated)", "growth inhibition": "100% (active)"}, {"smiles": "COc1ccc(Cc2nnc(NS(=O)(=O)Cc3ccccc3)s2)cc1", "growth inhibition": "5.52%"}, {"smiles": "COc1c(Br)cc2c(C)c(C(=O)N3CCOCC3)oc2c1Br", "growth inhibition": "0.15%"}, {"smiles": "CC(=O)N1C(=O)C2(Nc3ccccc3N2)c2ccccc21", "growth inhibition": "-14%"}, {"smiles": "COc1ccc(-c2n[nH]c(C)c2-c2ccc(OC)c(OC)c2)c(O)c1", "growth inhibition": "38.4%"}, {"smiles": "CCN=C1SC(CC(=O)Nc2ccc(C)cc2)C(=O)N1CC", "note": "(configuration not stated)", "growth inhibition": "-9.63%"}, {"smiles": "O=C(Nc1nc(-c2ccncc2)cs1)C1COc2ccccc2O1", "note": "(configuration not stated)", "growth inhibition": "36.7%"}]}]}
